Measured values gathered from unrelated publications.
Protocols differ between the studies behind these lines.

CC[C@H](C)[C@H](NC(=O)[C@H](CCC(=O)O)NC(=O)[C@H](CO)NC(=O)[C@@H](NC(=O)[C@@H](N)CO)C(C)C)C(=O)N[C@@H](CCC(N)=O)C(=O)N[C@@H](CC(C)C)C(=O)N[C@@H](CCSC)C(=O)N[C@@H](Cc1cnc[nH]1)C(=O)N[C@@H](CC(N)=O)C(=O)N[C@@H](CC(C)C)C(=O)NCC(=O)N[C@@H](CCCCN)C(=O)N[C@@H](Cc1cnc[nH]1)C(=O)N[C@@H](CC(C)C)C(=O)N[C@@H](CC(N)=O)C(=O)N[C@@H](CO)C(=O)N[C@@H](CCSC)C(=O)N[C@@H](CCC(=O)O)C(=O)N[C@@H](CCCNC(=N)N)C(=O)N[C@H](C(=O)N[C@@H](CCC(=O)O)C(=O)N[C@@H](Cc1c[nH]c2ccccc12)C(=O)N[C@@H](CC(C)C)C(=O)N[C@@H](CCCNC(=N)N)C(=O)N[C@@H](CCCCN)C(=O)N[C@@H](CCCCN)C(=O)N[C@@H](CC(C)C)C(=O)N[C@@H](CCC(N)=O)C(=O)N[C@@H](CC(=O)O)C(=O)N[C@H](C(=O)N[C@@H](Cc1cnc[nH]1)C(=O)N[C@@H](CC(N)=O)C(=O)N[C@@H](Cc1ccccc1)C(N)=O)C(C)C)C(C)C — Tmax (female CD-1 mouse, serum; intravenous, 10 nmol/kg): 1.8 min
NCc1ccc(-c2nn(Cc3ccccc3)c3ccccc23)o1 — Tmax (male CD-1 mouse, plasma; intraperitoneal, 30 mg/kg): 30 min
COC1=CC(c2ccc[nH]2)=N/C1=C\c1[nH]c(Cc2ccc(OC(F)(F)F)cc2)cc1Cc1ccc(OC(F)(F)F)cc1 — Tmax (male CD-1 mouse, liver; oral, 40 mg/kg, single dose): 240 min
COCC(=O)N1CCc2[nH]c3c(Cl)c(Cl)ccc3c2[C@@H]1C — Tmax (C57BL/6 mouse, blood; intravenous, 1 mg/kg): 5 min
CN(C)C(=O)c1cc2cnc(Nc3ccc(-c4ccc5c(=O)cc(N6CCOCC6)oc5c4)cc3)nc2n1C1CCCC1 — Tmax (BALB/c mouse, plasma; oral, 20 mg/kg): 24 min
FC(F)(F)CN1CC(n2cc(Oc3ccn4nc(Cl)cc4n3)cn2)C1 — Tmax (FVB mouse, blood; oral, single dose): 30 min
OCc1ccc(-c2nn(Cc3ccccc3)c3ccccc23)o1 — Tmax (male CD-1 mouse, plasma; oral, 10 mg/kg): 15 min
Cc1[nH]c(C)c(S(=O)(=O)Nc2ccc(C(F)(F)F)c(Cl)c2)c1C(=O)N1CCC(F)(F)C1 — Tmax (male CD-1 mouse, plasma; intraperitoneal, 40 mg/kg): 60 min
COc1cc(C2C3=C(COC3=O)N(CCO)c3cc4c(cc32)CCC4)cc(OC)c1OC (stereo not drawn) — Tmax (female C57BL/6 mouse, plasma; intraperitoneal, 50 mg/kg): 60 min
NCc1cc2c(cc1F)C(=O)N(C1CCC(=O)NC1=O)C2 (stereo not drawn) — Tmax (male CD-1 mouse, plasma; oral, 10 mg/kg): 48 min
COC1=CC(c2ccc[nH]2)=N/C1=C\c1cc(Cc2ccc(OC(F)(F)F)cc2)c(C)[nH]1.Cl — Tmax (male CD-1 mouse, plasma; oral, 40 mg/kg, single dose): 1440 min
Cc1ccc(OCC(=O)N[C@@H](Cc2c[nH]c3ccccc23)C(=O)OC(C)C)cc1 — Tmax (male Sprague-Dawley mouse, plasma; oral, 20 mg/kg): 72 min
NCc1ccc(-c2nn(Cc3ccncc3)c3ccccc23)o1 — Tmax (male CD-1 mouse, plasma; oral, 10 mg/kg): 30 min
CCn1c(=O)c(-c2cc(NC(=O)Nc3ccccc3)c(F)cc2Br)cc2cnc(NC)cc21 — Tmax (male mouse, plasma; oral, 15 mg/kg, single dose): 60 min
Cc1nc2ccc(OCc3ccc(C(F)(F)F)cc3)cc2[nH]1 — Tmax (male BALB/c mouse, plasma; oral, 10 mg/kg): 15 min
